The sample as a whole holds a higher share of hits than the screen did.
Yeast lifespan up – extends the lifespan of yeast. S. cerevisiae growth with nicotinamide, OD615; deaD strain in restrictive glucose medium. inhibition of the nicotinamide effect, % at 10 µM. actives 0.68% (n = 130,000). AID 775;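 active means inhibition above a set limit, placed 3 SD over the median of all compounds, cut at about 26% in these data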;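 further: 0% = nicotinamide-treated wells and 100% = cells grown without nicotinamide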
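assay system = DeaD-strain S. cerevisiae | measured by = absorbance at 615 nm | probe or stimulus = nicotinamide 1.5 mM | buffer or medium = CSMM-D glucose medium, restrictive | times = 48 h at 30 °C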
BB579 growth dn – chemicals that inhibit yeast BB579 growth in restrictive medium (lifespan-shortening candidates); S. cerevisiae BB579 growth, OD615, 48 h; inhibition, % at 10 µM; actives 0.51% (n = 140,000); AID 804;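 active means inhibition above a set limit, 3 SD over the mean compound inhibition, cut at about 44% in these data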
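test system = yeast BB579 (DeaD) | buffer or medium = restrictive CSMM-D medium | doses = single compound dose of 10 µM, 0.25% DMSO final | times = 4 h preincubation and 48 h exposure at 30 °C | technique = culture absorbance at 615 nm | benchmarks = amphotericin B 10 µg/mL, positive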
PostGolgi ctrl – yeast control strain growth, post-Golgi counter-screen; efflux-deficient yeast background strain, growth absorbance A615, 16 h; inhibition, % at 10 µM; actives 5% (n = 98,000); AID 738
PostGolgi yeast – growth inhibition of a yeast mutant, post-Golgi transport screen; inhibition, % at 10 µM; actives 0.9% (n = 98,000); AID 739; post-Golgi transport phenotypic cell assay;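 further: yeast cells grown in 1536-well plates; yeast grown about 18 h at 30C before absorbance read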
Numbers without * were called inactive; x = no result given. Unless noted, no stated cut-off is given here; in the data, active means inhibition above about 30%; inactive means the rest.

SMILES | Yeast lifespan up | BB579 growth dn | PostGolgi ctrl | PostGolgi yeast
Cc1cc(NC(=O)Cn2nnc3sc4c(c3c2=O)CCC(C(C)(C)C)C4)no1 (centres undefined) | 5 | -25 | 31* | 3
Cc1nc(NC(=O)c2ccco2)sc1-c1csc(Nc2ccc(Cl)cc2)n1 | -6 | -90 | 39* | -7
CCC(=O)c1ccc(O)c(CC=C(C)C)c1 | -16 | -20 | 31* | 7
CCOC(=O)c1c(-c2ccc(OC)cc2)csc1NC(=O)CNCc1ccco1 | -13 | -43 | 85* | 1
COc1ccccc1N1CC(C(=O)Nc2nnc(SCc3ccccn3)s2)CC1=O (centres undefined) | 30* | -14 | x | x
CC(=O)Nc1sc2c(c1C(c1ccc(Cl)cc1)N1CCOCC1)CCCC2 (centres undefined) | -11 | -25 | 31* | 29
Cn1ncc(C#N)c1NC(=O)c1cc(-c2ccccc2Cl)on1 | -13 | -11 | 30* | -5
Cc1ccc(C2CC(c3cccs3)=NN2C(=O)c2ccc(Br)o2)cc1 (centres undefined) | -2 | -10 | 83* | 93*
CC(C)c1c(Cl)c(O)c(-c2ccccc2)c(=O)n1-c1ccc(F)cc1 | 2 | -17 | x | x
Cc1cccc(C)c1N(CC(=O)Nc1cc(Cl)ccc1Oc1ccccc1)S(C)(=O)=O | -13 | 9 | 50* | 3
CCOC(=O)N1CCN(c2nc(C)c3c(n2)CC(C)CC3=O)CC1 (centres undefined) | -11 | -29 | 3 | 13
NC(=S)NNC(=O)Nc1ccc(Cl)c(Cl)c1 | -6 | -6 | x | x
CC(C)c1cccc(C(C)C)c1NC(=O)COC(=O)c1ccc2c(c1)S(=O)(=O)c1ccccc1C2=O | -3 | -16 | x | x
C=CCSC(=S)NC1CCS(=O)(=O)C1 (centres undefined) | 13 | -19 | x | x
Cc1ccc(N/N=C(\C#N)C(N)=S)c(C)c1 | -4 | 95* | x | x
O=C(NC1CCCC1)C(c1ccc(F)cc1)N(Cc1ccccc1Cl)C(=O)CCl (centres undefined) | 5 | -19 | x | x
Brc1ccc(CSc2nnc(-c3ccccn3)n2Cc2ccco2)cc1 | 7 | -45 | 33* | 3
Cc1cccc(OCCn2c(CCCO)nc3ccccc32)c1 | 0 | 16 | 30* | 5
Cn1c(CNC(=O)c2cccs2)nnc1SCC(=O)Nc1ccccc1 | -5 | -15 | x | x
CCNc1nc2c(c(=O)n(Cc3ccccc3)c(=O)n2C)n1Cc1ccccc1 | -4 | -35 | 30* | -1
C=C(C)Cn1c(CCNC(=O)C(C)C)nc2ccccc21 | -5 | -71 | 41* | -6
COC(=O)C1=CN(c2ccc(OC)cc2)C=C(C(=O)OC)C1c1ccc(C)c([N+](=O)[O-])c1 | 7 | -19 | x | x
CCOC(=O)c1c(NC(=O)C(C)N2CCN(C(=O)c3ccco3)CC2)sc2c1CCCC2 (centres undefined) | -6 | -45 | 13 | -6
Cc1[nH]n(-c2ccc([N+](=O)[O-])cc2)c(=O)c1C=NCCc1c(C)[nH]c2ccccc12 | -4 | -4 | x | x
Cc1ccc(C(=O)c2cc(C)sc2NC(=O)CN2CCN(C(=O)c3ccco3)CC2)cc1 | -11 | -43 | 38* | 4
SMILES | Yeast lifespan up | BB579 growth dn | PostGolgi ctrl | PostGolgi yeast
CCOC(=O)c1ccc(N=c2sc(C(=O)OC)cc(=O)n2Cc2ccc3c(c2)OCO3)cc1 | -8 | -50 | 11 | -9
CCc1ccc(OCC(=O)N2CCN=C2c2ccccc2)cc1 | 2 | -23 | -3 | 2
COc1ccc2c(c1)C(SCC(=O)NCCc1ccc(Cl)cc1)CC(C)(C)O2 (centres undefined) | 14 | -27 | x | x
CSc1ccccc1NC(=O)CN(c1ccccc1Br)S(C)(=O)=O | 21 | -44 | x | x
CCCCNC(=O)C1CC(c2c(Cl)cccc2Cl)=NO1 (centres undefined) | -27 | -31 | 7 | 0
CCOC(=O)CC(=O)CSc1nc2nc(C)cc(C)n2n1 | -2 | -26 | 30* | -2
CCOc1ccc(N=C2NC(=O)S/C2=C\c2ccc(N(C)C)cc2)cc1 | -8 | -49 | 34* | -5
[O-][n+]1onc2c1CCc1nnccc1-2 | -5 | -31 | 23 | 7
CCC(CC)NC(=O)COC(=O)c1ccc(NS(=O)(=O)c2ccc3c(c2)OCCO3)cc1 | -11 | -2 | 0 | 2
Cc1ccc2nc3sc(C(=O)N4CCCc5ccccc54)c(N)c3cc2c1 | -9 | -50 | 50* | 7
CCOC(=O)c1oc2ccc3c(c2c1C)C(=O)CC1(CCN(C(=O)OCC)CC1)O3 | -15 | -43 | 35* | -7
O=c1cnc2ccccc2n1CC1CCCCC1 | -10 | 1 | 5 | -4
COc1cc(/C=N/NC(=O)c2[nH]nc3c2CCc2ccccc2-3)ccc1O | -4 | -56 | x | x
CC(Sc1nncs1)C(=O)Nc1ccc(Cl)cn1 (centres undefined) | -6 | -9 | x | x
O=C(Cn1c(O)c(/C=C2\C=Nc3ccc(Br)cc32)sc1=O)N1CCCC1 | -26 | -37 | 37* | -2

Screening data as filed in PubChem.
